What all share (type): functional
Test [1] deals with Mycobacterium tuberculosis variant bovis BCG. As to the kind of experiment: Bactericidal activity against Mycobacterium bovis BCG ATCC 35734 assessed as 1000 fold reduction in CFU after 5 days. Particulars: ATCC 35734, 120 h, read-out: MBC99.9. In a few lines: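 BCG ran 5 days at 37°C, 110 rpm; H37Rv ran 7 days at 37°C, 80 rpm. CFU counted on 7H10 agar. MBC99.9 is the 1000-fold CFU reduction versus inoculum at time zero. Average of 2 or more determinations.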

For test [2] the test system is unchanged. As to the kind of experiment: Antimycobacterial activity against Mycobacterium bovis BCG ATCC 35734 after 5 days in presence of 10% FBS by broth dilution method. Particulars: ATCC 35734, 120 h.
Test [3] has the same test system. Nature of the test: Antimycobacterial activity against Mycobacterium bovis BCG ATCC 35734 after 5 days in absence of glycerol by broth dilution method. As to conditions: ATCC 35734, 120 h.
The test system is the same in test [4]. Nature of the test: Antimycobacterial activity against Mycobacterium bovis BCG ATCC 35734 after 5 days by broth dilution method. Particulars: ATCC 35734, 120 h.

Converted amounts (≈) assume the structure as drawn. Where only a bound is given, the exact number is not on record here.

One may read the MIC50 as the lowest concentration that inhibits either 50% of growth or 50% of the strains tested, depending on the study. By MIC90 is commonly meant the lowest concentration that inhibits either 90% of growth or 90% of the strains tested, depending on the study. Take `CCCCCCCCn1cc(CN2CCC3(CC2)SCCCS3)c2ccc(OC)cc21`: the MBC in test [1] lay within 0.8 to 1.6 µM (≈ 0.369 to 0.737 µg/mL). Also, the figures for the MIC50 in test [2], in test [3] and in test [4] were 0.48 µM, 0.43 µM (≈ 0.198 µg/mL) and 0.4 µM (≈ 0.184 µg/mL), respectively. The compound also displayed an MIC90 in test [4] of 0.8 µM (≈ 0.369 µg/mL).
For `CCCCCCCCn1cc(CN2CCC3(CC2)OCCS3)c2ccc(OC)cc21`, the MBC in test [1] was 0.8 to 1.6 µM (≈ 0.345 to 0.689 µg/mL). In addition, the figures for the MIC50 in test [2], in test [3] and in test [4] were 0.32 µM, 0.37 µM (≈ 0.159 µg/mL) and 0.6 µM (≈ 0.258 µg/mL), respectively. Besides, the MIC90 in test [4] came to 0.8 µM (≈ 0.345 µg/mL).
For `CCCCCCCCn1cc(CN2CCC3(CC2)SCCS3)c2ccc(OC)cc21`, in test [1], the MBC lay in the range of 0.8 to 1.6 µM (≈ 0.357 to 0.715 µg/mL). The MIC50 is 0.28 µM in test [2], 0.27 µM (≈ 0.121 µg/mL) in test [3] and 0.5 µM (≈ 0.223 µg/mL) in test [4]. Moreover, in test [4], the MIC90 turned out to be 0.8 µM (≈ 0.357 µg/mL).
In test [4], `CCCCCCCCn1cc(CN2CCC3(CC2)OC(C)C(C)O3)c2ccc(OC)cc21` (stereo unspecified) came in with an MIC50 of 0.7 µM (≈ 0.31 µg/mL) and an MIC90 of 1.6 µM (≈ 0.708 µg/mL).
In test [4], `CCCCCCCCn1cc(CN2CCC3(CC2)OCCCO3)c2ccc(OCCC)cc21` yielded an MIC50 of 0.7 µM (≈ 0.32 µg/mL) and an MIC90 of 1.2 µM (≈ 0.548 µg/mL).
In test [4], `COc1ccc2c(CN3CCC4(CC3)OCCO4)cn(CCCOCc3ccccc3)c2c1` displayed an MIC50 of 16 µM (≈ 7.21 µg/mL) and an MIC90 of 40 µM (≈ 18 µg/mL).
In test [4], `CCCCCCCCn1cc(CNCC2CC3CC3C2)c2ccc(OC)cc21` (stereo unspecified) returned an MIC50 of 2 µM (≈ 0.765 µg/mL) and an MIC90 of 4 µM (≈ 1.53 µg/mL).
On to `COc1ccc2c(CN3CCC4(CC3)OCCCO4)cn(CCCc3ccccc3)c2c1`, for which, in test [4], the MIC50 was found to be 2.6 µM (≈ 1.13 µg/mL) and the MIC90 was 9.8 µM (≈ 4.26 µg/mL).
In the same order, the values of `CCCCCCCCn1cc(CNCC2CCC3CC3C2)c2ccc(OC)cc21` (stereo unspecified) are 1.6 µM (≈ 0.635 µg/mL) and 2.3 µM (≈ 0.912 µg/mL).
Consider `CCCCCCCCn1cc(CNC2CCC3(CC2)OCCO3)c2ccc(OC)cc21`, for which, in test [4], the MIC50 came out at 3.6 µM (≈ 1.54 µg/mL) and the MIC90 came to 6.3 µM (≈ 2.7 µg/mL).
Take `CCCCCCCCn1ccc2cccc(OCCCN3CCCC3)c21`: in test [4], the MIC50 was 10 µM (≈ 3.57 µg/mL) and the MIC90 was 22 µM (≈ 7.84 µg/mL).
`COc1ccc2c(CN3CCCCC3)cn(CCCOc3ccccc3)c2c1`: in test [4], the MIC50 came out at 30 µM (≈ 11.4 µg/mL) and the MIC90 was found to be 50 µM (≈ 18.9 µg/mL).
`CCCCCCCCn1ccc2ccc(OCCCN3CCC4(CC3)OC[C@H](C)O4)cc21`: in test [4], the MIC50 came out at 11 µM (≈ 4.87 µg/mL) and the MIC90 stood at 25 µM (≈ 11.1 µg/mL).
Regarding `COc1ccc2c(CN3CCCCC3)cn(CCCOCc3ccccc3)c2c1`, in test [4], the MIC50 was determined as 46 µM (≈ 18.1 µg/mL) and the MIC90 is > 50 µM.
In test [4], `COc1ccc2c(CN3CCC4(CC3)OCCO4)cn(CCCc3ccccc3)c2c1` returned an MIC50 of 6 µM (≈ 2.52 µg/mL) and an MIC90 of 18 µM (≈ 7.57 µg/mL).
As to `COc1ccc2c(CN3CCCCC3)cn(CCCOc3ccc(C)cc3)c2c1`, in test [4], the MIC50 amounted to 19 µM (≈ 7.46 µg/mL) and the MIC90 was found to be 41 µM (≈ 16.1 µg/mL).
In test [4], `CCCCCCCCn1ccc2ccc(OCCCN3CCCCC3)cc21` had an MIC50 of 13 µM (≈ 4.82 µg/mL) and an MIC90 of 25 µM (≈ 9.26 µg/mL).
In test [4], `CCCCCCCCn1ccc2ccc(OCCCN3CCC4(CC3)OCCCO4)cc21` returned an MIC50 of 5.6 µM (≈ 2.48 µg/mL) and an MIC90 of 28 µM (≈ 12.4 µg/mL).
In test [4], `COc1ccc2c(CN3CCC4(CC3)OCCCO4)cn(CCCCc3ccccc3)c2c1` gave an MIC50 of 1.6 µM (≈ 0.718 µg/mL) and an MIC90 of 3.1 µM (≈ 1.39 µg/mL).
The matching figures for `CCCCCCCCn1cc(CN2CCCC(=O)CC2)c2ccc(OC)cc21`: 17 µM (≈ 6.54 µg/mL) and 42 µM (≈ 16.2 µg/mL).
In test [4], `CCCCCCCCn1ccc2cc(OCCCN3CCCCC3)ccc21` yielded an MIC50 of 13 µM (≈ 4.82 µg/mL) and an MIC90 of 40 µM (≈ 14.8 µg/mL).
For `COc1ccc2c(CN3CCC4(CC3)OCCCO4)cn(C/C=C/c3ccccc3)c2c1`, in test [4], the MIC50 amounted to 4.8 µM (≈ 2.08 µg/mL) and the MIC90 was 9 µM (≈ 3.89 µg/mL).
The matching figures for `CCCCCCCCn1cc(CN2CCC3(CC2)OC[C@@H](C)O3)c2ccc(OC)cc21`: 0.6 µM (≈ 0.257 µg/mL) and 0.8 µM (≈ 0.343 µg/mL).
In test [4], `COc1ccc2c(CN3CCC4(CC3)OCCCO4)cn(CCCOc3ccc(C)c(C)c3)c2c1` had an MIC50 of 1.7 µM (≈ 0.814 µg/mL) and an MIC90 of 2.7 µM (≈ 1.29 µg/mL).
In test [4], `CCCCCCCCn1cc(CN2CCC(=O)CC2)c2ccc(OC)cc21` registered an MIC50 of 17 µM (≈ 6.3 µg/mL) and an MIC90 of 24 µM (≈ 8.89 µg/mL).
The matching figures for `COc1ccc2c(CN3CCC4(CC3)OCCO4)cn(CCCCOc3ccccc3)c2c1`: 20 µM (≈ 9.01 µg/mL) and 41 µM (≈ 18.5 µg/mL).

For the origin of these results see ChEMBL document CHEMBL4145615, “Indolyl Azaspiroketal Mannich Bases Are Potent Antimycobacterial Agents with Selective Membrane Permeabilizing Effects and in Vivo Activity” (J Med Chem, 2018).
